The values below come from ChEMBL document CHEMBL2040716, “Discovery of a new antileishmanial hit in 8-nitroquinoline series” (Eur J Med Chem, 2012).

The IC50 is the concentration needed to halve the response being measured. In general, CC50 refers to the concentration that lowers cell viability or growth by half. A higher CC50 goes with lower toxicity to the cells.

The test system of data set [1] is Leishmania donovani. Kind of data set: Antileishmanial activity against Leishmania donovani MHOM/IN/00/DEVI promastigotes after 72 hrs by MTT assay. It counts as functional, organism-based. The procedure, abridged: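 Late log-phase promastigotes in Schneider's medium with 20% FCS, 2 mM L-glutamine, penicillin/streptomycin, at 10^6 parasites/mL. Compounds in DMSO (final <0.5% v/v) over a concentration range, in duplicate, 72 h at 27 °C. MTT 0.5 mg/mL added for 6 h at 27 °C; pellet dissolved in DMSO; A570. IC50 by non-linear regression versus control; mean of two independent experiments.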
Background: Tetrazolium assays rely on reduction of a dye to a coloured formazan, in cell work by metabolically active cells.

Data set [2] is described as follows: Cytotoxicity against mouse J774A1 cells after 72 hrs by MTT assay. Type of data set: cell-based, J774.A1. In short, it runs like this: (§1)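 Cells plated in RPMI with 10% FBS, L-glutamine, penicillin/streptomycin at 37 °C, 6% CO2. After 24 h, a range of compound concentrations was added for 72 h. Wells checked for precipitate; MTT for 2 h at 37 °C; formazan dissolved in DMSO; A570 with 630 nm reference. Viability as % of untreated control; CC50 from dose-response curve, mean of two independent experiments.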

Data set [3] is described as follows: Cytotoxicity against human HepG2 cells after 72 hrs by MTT assay. Type of data set: cell-based. In short, it runs like this:
as §1

The nature of data set [4]: Selectivity index, ratio of CC50 for mouse J774A1 cells to IC50 for Leishmania donovani MHOM/IN/00/DEVI promastigotes. It counts as functional, J774.A1. In short, it runs like this:
(§2)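 SI computed as CC50 (HepG2 or J774) divided by L. donovani promastigote IC50. Both values come from the MTT assays above, each the mean of two independent experiments.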

A short description of data set [5]: Selectivity index, ratio of CC50 for human HepG2 cells to IC50 for Leishmania donovani MHOM/IN/00/DEVI promastigotes. Type of data set: functional. In short, it runs like this:
as §2

A further data set concerns Leishmania infantum. Kind of data set: Antileishmanial activity against Leishmania infantum MCAN/ES/98/LLM-877 promastigotes after 72 hrs by MTT assay. It counts as functional, organism-based. To be noted: MCAN/ES/98/LLM-877, 72 h.
For data set [6], the system named is Leishmania donovani. Kind of data set: Antileishmanial activity against Leishmania donovani MHOM/IN/00/DEVI amastigotes infected in mouse J774A.1 cells after 120 hrs by Giemsa staining-based microscopic analysis. Particulars: J774.A1, 120 h.
A further data set relates to Toxoplasma gondii. Kind of data set: Antitoxoplasmic activity against Toxoplasma gondii PRU tachyzoites infected in human HFF cells assessed as beta-galactosidase activity after 72 hrs by colorimetric assay. Type of data set: functional, cell-based. The procedure, abridged:
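HFF monolayers grown to confluence (3.10^4 cells/well) in RPMI with 10% FCS at 37 °C, 6% CO2. Infected with 1 × 10^4 PRU-β-Gal tachyzoites for 3 h, then compounds (DMSO <0.5% v/v) added in triplicate for 72 h. 1 mM CPRG for 6 h; read at 570 and 630 nm, blanked on uninfected wells. IC50 by non-linear regression; mean of two experiments.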

In turn, `O=Cc1ccc2ccccc2n1` registered a concentration for half-maximal inhibition (IC50) in the data set on Leishmania donovani [1] greater than 50 µM. Also, the CC50 at 72 h in data set [2] was 28.8 µM; in data set [3], greater than 100 µM. Also, the “Ratio CC50/IC50” value in data set [4] is less than 0.58.
With `Cc1ccc2cc([N+](=O)[O-])ccc2n1`, the half-maximal inhibitory concentration (IC50) in the data set on Leishmania donovani [1] was greater than 50 µM. The 50% cytotoxic concentration (CC50) at 72 h in data set [2] and in data set [3] was greater than 100 µM throughout.
With `O=[N+]([O-])c1cccc2ncccc12`, the half-maximal inhibitory concentration (IC50) with Leishmania donovani [1] was greater than 50 µM. Also, the cytotoxic concentration (CC50) at 72 h in data set [2] and in data set [3] was greater than 100 µM in each case.
In turn, `O=[N+]([O-])c1cccc2cccnc12` had an IC50 in the data set on Leishmania donovani [1] greater than 50 µM. Moreover, the 50% cytotoxic concentration (CC50) at 72 h in data set [2] and in data set [3] was greater than 100 µM throughout.
Regarding `Cc1ccc2cccc([N+](=O)[O-])c2n1`, the IC50 in the data set with Leishmania donovani [1] was greater than 50 µM. Further, the CC50 at 72 h in data set [2] and in data set [3] was greater than 100 µM throughout.
For `Oc1ccc2ccccc2n1`, the IC50 in the data set on Leishmania donovani [1] is greater than 50 µM. Moreover, the 50% cytotoxic concentration (CC50) at 72 h in data set [2] and in data set [3] was greater than 100 µM in each case.
Compound `O=Cc1ccc2c([N+](=O)[O-])cccc2n1` gave an IC50 in the data set on Leishmania donovani [1] greater than 50 µM. For the same compound, the half-maximal cytotoxic concentration (CC50) at 72 h worked out at 22.8 µM in data set [2] and 92 µM in data set [3]. The “Ratio CC50/IC50” value was less than 0.46 in data set [4] and less than 1.8 in data set [5].
In the data set with Leishmania donovani [1], `Clc1ccc2ccccc2n1` displayed an IC50 greater than 50 µM. Besides, the half-maximal cytotoxic concentration (CC50) at 72 h in data set [2] and in data set [3] was greater than 100 µM each time.
Turning to `O=[N+]([O-])c1cccc2nc(Cl)ccc12`, the IC50 in the data set with Leishmania donovani [1] is greater than 50 µM. The CC50 at 72 h in data set [2] and in data set [3] was greater than 100 µM in each case.
In the case of `O=[N+]([O-])c1cccc2nc(O)ccc12`, the IC50 in the data set with Leishmania donovani [1] was greater than 50 µM. Besides, the 50% cytotoxic concentration (CC50) at 72 h in data set [2] and in data set [3] was greater than 100 µM throughout.
`O=[N+]([O-])c1ccc2nc(O)ccc2c1`: the half-maximal inhibitory concentration (IC50) in the data set on Leishmania donovani [1] was greater than 50 µM. The CC50 at 72 h in data set [2] is 83.7 µM; in data set [3] it was greater than 100 µM. Besides, the “Ratio CC50/IC50” value in data set [4] is less than 1.7.
`C[C@@H]1[C@H](O)[C@@H](C)/C=C/C=C/C=C/C=C/C=C/C=C/C=C/[C@H](O[C@@H]2O[C@H](C)[C@@H](O)[C@H](N)[C@@H]2O)C[C@@H]2O[C@](O)(C[C@@H](O)C[C@@H](O)[C@H](O)CC[C@@H](O)C[C@@H](O)CC(=O)O[C@H]1C)C[C@H](O)[C@H]2C(=O)O` [AMPHOTERICIN B]: the 50% inhibitory concentration (IC50) with Leishmania donovani [1] was 0.1 µM; in the data set on Leishmania infantum, 0.05 µM. In data set [2], the half-maximal cytotoxic concentration (CC50) at 72 h was determined as 3.1 µM.
`COc1cccc2c1C(=O)c1c(O)c3c(c(O)c1C2=O)C[C@@](O)(C(=O)CO)C[C@@H]3O[C@H]1C[C@H](N)[C@H](O)[C@H](C)O1` [DOXORUBICIN] displayed a CC50 at 72 h in data set [2] of 0.02 µM. That is a double-digit nanomolar value.
For `CCCCCCCCCCCCCCCCOP(=O)([O-])OCC[N+](C)(C)C` [MILTEFOSINE], the IC50 with Leishmania infantum is 11.6 µM; in the data set on Leishmania donovani [6], 6.8 µM. In addition, the figures for the CC50 at 72 h in data set [2] and in data set [3] were 94.6 µM and 50.3 µM, respectively.
As to `N=C(N)c1ccc(OCCCCCOc2ccc(C(=N)N)cc2)cc1` [PENTAMIDINE], the half-inhibitory concentration (IC50) in the data set with Leishmania donovani [1] was 6 µM; in the data set with Leishmania infantum it was 8.2 µM; in the data set on Leishmania donovani [6], greater than 20 µM. Besides, the half-maximal cytotoxic concentration (CC50) at 72 h in data set [2] worked out at 1 µM; in data set [3] it was 2.3 µM. Further, the “Ratio CC50/IC50” value in data set [4] was determined as 0.17; in data set [5] it was 0.38.
With `CCc1nc(N)nc(N)c1-c1ccc(Cl)cc1` [PYRIMETHAMINE], the half-inhibitory concentration (IC50) with Toxoplasma gondii stood at 0.8 µM.
In the data set on Leishmania donovani [1], `Cc1ccc2ccccc2n1` [QUINALDINE] returned an IC50 greater than 50 µM. The CC50 at 72 h in data set [2] and in data set [3] was greater than 100 µM in each case.
`c1ccc2ncccc2c1` [QUINOLINE] displayed an IC50 in the data set with Leishmania donovani [1] greater than 50 µM. For the same compound, the CC50 at 72 h in data set [2] and in data set [3] was greater than 100 µM in each case.
